Bioassay records: PubChem BioAssay, Broad Institute
Compounds with a hit are over-represented: about 2.7% of the library has one in this group of screens.
AF4-AF9 inh: blocks AF4 peptide binding to human AF9. AlphaScreen, biotin-AF4 peptide binding to FLAG-AF9. inhibition, % at 10 µM. 350,000 compounds, 0.47% hits. AID 651704;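 active = every replicate reaching a set inhibition limit, whatever the replicate mean, cut at about 25% in these data; inconclusive = mean inhibition reaches that limit but some replicates miss it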
DENV2 CPE rescue: inhibitors of DENV2 cytopathic effect; AID 651640; 350,000 compounds, 1.7% hits; CPE inhibition, % at 9.99 µM; DENV2-infected cells, cytopathic effect rescue, plate reader; in the data active = CPE inhibition above about 20%, passing the limit was not always enough; inconclusive = no clear call, values can overlap the other calls; tested in BHK-21 cells
S100A4 inh HTS: blocks human S100A4 binding to myosin IIA peptide. inhibition, % at 10.7 µM. 360,000 compounds, 0.14% hits. AID 652163. S100A4/TAMRA-MyoIIA peptide fluorescence polarization;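 active = mean inhibition of at least 70% across replicates, with every replicate also reaching that level; inconclusive = mean inhibition reaches 70% but some replicates fall short; inactive = mean inhibition below 70%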
Target sequence (P26447 whole entry, looked up): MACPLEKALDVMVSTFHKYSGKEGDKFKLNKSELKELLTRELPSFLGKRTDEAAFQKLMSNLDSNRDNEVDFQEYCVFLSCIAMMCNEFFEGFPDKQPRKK
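assay system = human S100A4 monomer with TAMRA-labelled myosin IIA peptide | also added = labelled myosin peptide probe, 5 nM | incubation = 5 min between mix addition and reading | control set = DMSO and TFP controls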
SIRT5 block: sirtuin-5 (human) deacylase inhibition. Q9NXA8. Purified SirT5, succinyl-peptide AMC, trypsin-coupled fluorescence. inhibition, % at 15 µM. 330,000 compounds, 1.1% hits; in the data active = inhibition above about 15%; inconclusive = no clear call, values can overlap the other calls
Target sequence (Q9NXA8 whole entry, looked up): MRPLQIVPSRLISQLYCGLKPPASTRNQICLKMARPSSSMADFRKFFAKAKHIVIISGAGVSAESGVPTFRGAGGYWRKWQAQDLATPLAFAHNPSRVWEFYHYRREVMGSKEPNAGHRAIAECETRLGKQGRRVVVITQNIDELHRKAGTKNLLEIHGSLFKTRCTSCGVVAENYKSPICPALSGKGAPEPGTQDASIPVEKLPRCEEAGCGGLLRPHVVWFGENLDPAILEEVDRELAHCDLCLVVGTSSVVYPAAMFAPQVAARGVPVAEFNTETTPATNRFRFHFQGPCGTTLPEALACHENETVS
CaV13 FRET inh: Disruptors of the CACNA1D IQ motif to Ca2+-dependent inactivation inhibitor domain association, primary screening, Förster resonance energy transfer in intact living …; AID 743397; inhibition, % at 12.3 µM; HEK cells, CFP/YFP FRET ICDI-IQ, plate reader, 10 min; percent FRET-ratio fall versus neutral wells; 340,000 compounds, 0.098% hits;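 active = mean replicate inhibition of at least 30% and at least 1% of replicates passing that level; inconclusive = only one of the two criteria is met; inactive = neither criterion is met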
Numbers stand for hits; 0 = inactive; ? = inconclusive; - = not tested or not shown; + = active, no number.

SMILES | AF4-AF9 inh | DENV2 CPE rescue | S100A4 inh HTS | SIRT5 block | CaV13 FRET inh
C[C@@H]1CCCCO[C@H](CN(C)Cc2ccc(Cl)c(Cl)c2)[C@H](C)CN([C@@H](C)CO)C(=O)c2cc(NC(=O)c3ccccc3)ccc2O1 | 0 | 82 | 0 | 0 | -
Cc1ccc(-c2ccc3c(c2)O[C@@H](CN(C)C(=O)C2CCC2)[C@H](C)CN([C@@H](C)CO)S3(=O)=O)cc1 | 0 | 0 | 0 | 0 | -
Cc1nn(C)cc1NC(=O)C[C@H]1CC[C@H]2[C@@H](COc3ccc(NC(=O)NC(C)C)cc3C(=O)N2C)O1 | 0 | ? | 0 | 0 | -
C[C@@H]1CCCCO[C@H](CN(C)CC2CC2)[C@H](C)CN([C@@H](C)CO)C(=O)c2cc(NC(=O)Nc3ccc4c(c3)OCO4)ccc2O1 | 34 | 0 | 0 | 0 | -
COc1ccc(C2=Nc3ccccc3N(C(=O)Cc3cc(OC)cc(OC)c3)C2C(=O)NC(C)C)cc1 (configuration not stated) | 0 | 0 | 0 | - | 0
CC(C)C#Cc1cnc2c(c1)C(=O)N([C@H](C)CO)C[C@H](C)[C@@H](CN(C)Cc1ccccc1F)O2 | 0 | 0 | 0 | 0 | -
C[C@@H]1CN([C@H](C)CO)C(=O)Cc2cc(NC(=O)Cc3ccccc3)ccc2O[C@@H]1CN(C)C(=O)Nc1ccc2c(c1)OCO2 | 0 | 27.8 | 0 | 0 | -
COCC(=O)N1C[C@@H](C)[C@@H](OC)CN(C)C(=O)c2ccc(NC(=O)C3CCC3)cc2OC[C@@H]1C | 0 | 0 | 0 | 0 | -
Cc1ccc2c(c1)N(CCCC(=O)NCCCN1CCCC1=O)C(=O)CO2 | 49 | 0 | 0 | 0 | 0
O=C(C[C@H]1CC[C@@H]2[C@H](COC[C@H](O)CN2Cc2cc(F)cc(F)c2)O1)NCc1cccc(F)c1 | 0 | 0 | 0 | 0 | -
COC(=O)[C@H](CC(C)C)NC(=O)CC[C@H]1O[C@@H](n2cc(C)c(=O)[nH]c2=O)C[C@@H]1O | 0 | 70 | 0 | 0 | 0
COc1cc(OC)cc(C(=O)Nc2ccc(N3CCN(C(=O)c4cccs4)CC3)cc2)c1 | 0 | 53 | 0 | 0 | -
O=C(NCCN1CCOCC1)C1CCC(CNS(=O)(=O)c2ccc(Cl)cc2)CC1 (configuration not stated) | 0 | - | 0 | 24 | 0
COc1cc(/C=C/C(=O)Nc2nnc(CC(C)(C)C)s2)cc(OC)c1OC | 0 | 100 | 0 | 0 | 0
C[C@@H]1CN([C@@H](C)CO)C(=O)Cc2cc(NC(=O)Cc3ccccc3)ccc2O[C@H]1CN(C)C(=O)Nc1cccc2ccccc12 | 0 | 43.4 | 0 | 0 | -
CC(C)OC(=O)N(C)C[C@@H]1OCc2cn(nn2)CCCC(=O)N([C@H](C)CO)C[C@H]1C | 0 | 0 | 0 | 26.6 | 0
C[C@H](CO)N1C[C@H](C)[C@H](CN(C)S(C)(=O)=O)Oc2ncc(C#Cc3ccc(C(F)(F)F)cc3)cc2C1=O | 0 | 0 | 0 | 0 | -
O=C(NCc1ccc(F)cc1)c1ccccc1OCc1ccccc1 | 0 | - | 0 | 0 | 0
COc1ccc(S(=O)(=O)Nc2ccc3c(c2)CC(=O)N([C@@H](C)CO)C[C@@H](C)[C@H](CN(C)Cc2ccc(C(F)(F)F)cc2)O3)cc1 | 0 | 0 | 0 | 24 | -
Cc1ccc(C(=O)c2c3ccc([N+](=O)[O-])cc3[n+]([O-])n2CCCN)cc1 | 0 | 21 | 0 | 0 | 0
O=C1/C(=C\c2cc([N+](=O)[O-])ccc2O)SC(=S)N1Cc1ccc(Cl)cc1 | 0 | ? | 0 | 15.7 | 0
COc1ccc(S(=O)(=O)Nc2ccc3c(c2)C(=O)N([C@H](C)CO)C[C@H](C)[C@@H](CN(C)C(=O)c2ccccc2)OCCCC[C@@H](C)O3)cc1 | 0 | 0 | 0 | 0 | -
C[C@@H]1CCCCO[C@H](CN(C)S(=O)(=O)c2ccc(Cl)cc2)[C@@H](C)CN([C@H](C)CO)C(=O)c2cc(NC(=O)c3ccccc3)ccc2O1 | 0 | 0 | 0 | 0 | -
O=C(CCc1nnc(Cc2c[nH]c3ccccc23)o1)NCCC1CCCCO1 (configuration not stated) | 0 | 54 | 0 | - | 0
C[C@H](CO)N1C[C@H](C)[C@H](CN(C)C(=O)CCCN(C)C)OCc2cn(nn2)CCCC1=O | 0 | 0 | 0 | 17.2 | -
SMILES | AF4-AF9 inh | DENV2 CPE rescue | S100A4 inh HTS | SIRT5 block | CaV13 FRET inh
O=[N+]([O-])c1cccc(S(=O)(=O)N2CCN(S(=O)(=O)N3CCOCC3)CC2)c1 | 0 | 0 | 0 | 16 | 0
CO[C@@H]1CN(C)C(=O)c2cc(NC(=O)Nc3ccccc3F)ccc2OC[C@@H](C)N(C(C)=O)C[C@H]1C | 0 | 0 | 0 | 0 | -
Cc1cc(C(=O)Nc2cccc3c2O[C@H](CN(C)CC2CC2)[C@H](C)CN([C@H](C)CO)C3=O)n(C)n1 | 0 | 0 | 0 | 16 | -
COc1ccc(NC(=O)N(C)C[C@H]2Oc3ccc(NC(=O)c4ccncc4)cc3CC(=O)N([C@H](C)CO)C[C@@H]2C)cc1 | 0 | 0 | 0 | 0 | -
COCC(=O)Nc1ccc2c(c1)OC[C@@H](C)N(CCc1ccccc1)C[C@@H](C)[C@H](OC)CN(C)C2=O | 0 | 0 | 0 | 31.0 | -
O=c1[nH]c(=S)n2c(c1-c1ccccc1)OC(CBr)C2 (configuration not stated) | 0 | ? | 0 | 0 | 0
COc1ccc(-c2ccc3c(c2)[C@H]2[C@H](CCN2C(=O)C2CCC2)[C@H](CO)N3C)cc1 | 0 | 0 | 0 | 0 | -
C[C@H]1[C@@H](Cc2cc(Cl)cc(Cl)c2)N(c2ccccc2)c2ccccc2CN1Cc1ccccc1 | 0 | 43 | 0 | 0 | 0
Nc1cccnc1Oc1ccc(F)cc1 | 0 | 0 | 0 | 0 | 0
O=C(N[C@H]1CC[C@@H](CC(=O)N2CCOCC2)O[C@H]1CO)c1ccccn1 | 0 | 0 | 0 | 0 | -
COc1ccc2c3c([nH]c2c1)[C@H](CO)NCC31CN(S(=O)(=O)c2cccs2)C1 | 0 | 0 | 0 | 0 | -
O=C(N[C@@H]1c2ccccc2CC[C@@H]1OCc1ccccc1)c1ccc(C(F)(F)F)cc1 | 0 | 69 | 0 | 0 | 0
C[C@@H]1CCCCO[C@@H](CN(C)C(=O)CCC(F)(F)F)[C@@H](C)CN([C@H](C)CO)C(=O)c2cc(NC(=O)Cc3ccccc3)ccc2O1 | 0 | 0 | 0 | 0 | -
Cc1cccc(C)c1OCC(O)Cn1ccnc1C (configuration not stated) | 0 | 40 | 0 | 0 | 0
COc1ccc(S(=O)(=O)Nc2ccc3c(c2)CC(=O)N([C@@H](C)CO)C[C@H](C)[C@H](CN(C)Cc2ccc(C(F)(F)F)cc2)O3)cc1 | 0 | 0 | 0 | 22 | -
CCC(=O)N1C[C@H](O)COC[C@H]2O[C@H](CC(=O)NCc3cc(F)cc(F)c3)CC[C@@H]21 | 0 | 0 | 88 | 0 | -
COc1ccc(S(=O)(=O)N(C)C[C@@H]2Oc3ccc(NC(=O)Nc4ccc(C(F)(F)F)cc4)cc3CC(=O)N([C@@H](C)CO)C[C@@H]2C)cc1 | 0 | 0 | 0 | 0 | -
COCC(=O)Nc1ccc2c(c1)C(=O)N(C)[C@H]1CC[C@@H](CC(=O)OC)O[C@@H]1CO2 | - | 0 | - | - | -
